Assay results as given in PubChem BioAssay AID463079 (The Scripps Research Institute Molecular Screening Center, 2010).
Out of some 330,000 compounds screened, about 2,000 (0.61%) were called active. The sample as a whole holds a higher share of actives than the screen did. Unmarked numbers belong to inactive results.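 How the source made its calls: active means inhibition above that plate's mean sample inhibition plus 3 SD (cut at about 26% in these data); inactive means the rest.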

Test: nonselective Gq signaling inhibition in CHO cells – cell-based, fluorescence, Fluo-8 calcium dye, counter-screen for OX1R antagonist project, primary screen (AID 463079);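 further: 0% = ATP-challenged DMSO wells and 100% = DMSO wells without ATP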
Conditions: parental CHO-K1, ATP-induced calcium, Fluo-8 fluorescence; at 5.6 µM; hits give high values
In short: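 Test system: untransfected parental CHO cell line; also added: ATP stimulus; dosing: 5.6 µM, single dose; signal: calcium-sensitive Fluo-8 fluorescence; measure: percent inhibition of ATP-evoked calcium rise, normalized to controls; benchmarks: low control ATP plus DMSO, high control DMSO only; replication: one well per compound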

Row | Structure (SMILES) | inhibition
1 | CC(=O)c1cccc(OCc2cc(C(=O)NC(C)Cc3cccnc3)no2)c1 (stereo not given) | -20%
2 | CC(=O)NC(CC(=O)O)c1ccc(F)cc1 (stereo not given) | 14.5%
3 | CC1CCCCN1CCCNC(=O)Cn1ncc2c([nH]c3ccccc32)c1=O (stereo not given) | -10.7%
4 | Cc1ccc(NC(=O)CSc2cccc3cccnc23)c(C)c1 | 0.17%
5 | Cc1cc(Cl)c2oc(C(=O)N(C)C(C)c3ccccn3)c(C)c2c1 (stereo not given) | -25.6%
6 | O=C(COC(=O)c1ncc(Cl)c(Cl)c1Cl)NCc1cccs1 | -15.5%
7 | CN(C)/C=C(/C(=O)c1ccc(Cl)c(Cl)c1)c1nnnn1-c1ccccc1 | 4.24%
8 | COc1ccccc1NC(=O)/C=C/C(N)=O | -0.46%
9 | Cc1ccc(N2CCN(S(=O)(=O)N(C)C)CC2)cc1Cl | -18.3%
10 | CC(=O)Oc1ccccc1C(=O)Nc1ncc([N+](=O)[O-])s1 | 39% (active)
11 | CCCCn1c(N)c(N(CCOC)C(=O)c2cccc(OCc3ccccc3)c2)c(=O)[nH]c1=O | -12.8%
12 | CCCCn1c(SCc2ncc(-c3ccccc3)o2)nc2cc(S(N)(=O)=O)ccc21 | 36.6% (active)
13 | Cc1nn(C)cc1C(=O)c1ccccc1 | -6.65%
14 | COc1ccc(S(=O)(=O)Nc2ccc3oc(C)c(C(C)=O)c3c2)cc1 | 40.8% (active)
15 | CCOC(=O)C1=CN(Cc2ccc(Br)cc2)S(=O)(=O)N(C)C1C (stereo not given) | -13.1%
16 | O=C(NCCN=C1NS(=O)(=O)c2ccccc21)c1ccc(S(=O)(=O)N2CCOCC2)cc1 | -2.4%
17 | CC(C)(C)C(=O)NNC(=O)c1ccc(Oc2cc(Cl)cc(Cl)c2)o1 | 0.38%
18 | Cc1ccnc(-n2sc3ccccc3c2=O)n1 | 46.3% (active)

Row | Structure (SMILES) | inhibition
19 | CC[C@]12c3[nH]c4cc(CCC(=O)N(C)C)ccc4c3CCN1C(=O)[C@@H](CC(=O)NCc1ccco1)C[C@@H]2C(=O)N1CCN(C(=O)c2ccco2)CC1 | -6.08%
20 | Cc1ccc(OCc2cc(C(=O)N(C)CCc3ccccc3)no2)cc1C | -11.5%
21 | Cc1cccc(C)c1NC(=O)CNC(=O)c1c(C)nn(-c2ccccc2)c1C | 9.7%
22 | CCOC(=O)N1CCN(C(=O)C2CCN(Cc3ccc(OC)cc3OC)CC2)CC1 | -15.1%
23 | N#Cc1ccc(Oc2ccc(C(F)(F)F)cc2NC(=O)c2ccc(F)cc2)cc1 | -13.8%
24 | Fc1ccccc1COc1cccc2cccnc12 | -22.9%
25 | COc1ccc(N2CCN(c3ccc([N+](=O)[O-])cc3Cl)CC2)cc1 | 12%
26 | CCN(CC)C(=O)N(CC)Cc1ccccc1 | -0.04%
27 | NC(=O)c1ccc(-c2csnn2)cc1 | -15.6%
28 | COc1ccc(CNc2ncnc3ccccc23)cc1 | 30% (active)
29 | O=C(NCCc1ccc(Cl)cc1Cl)c1cc([N+](=O)[O-])c[nH]c1=O | 26.2% (active)
30 | COc1ccc(NS(=O)(=O)c2ccc(NC(=S)NC(=O)CC(C)C)cc2)cc1 | 44.3% (active)
31 | O=C(NCCc1c[nH]c2ccc(Cl)cc12)c1ccc([N+](=O)[O-])cc1 | 8.94%
32 | COc1cc(C(=O)N2CCN(C/C=C/c3ccccc3)CC2)cc(OC)c1C | -10.8%
33 | CC[C@]1(C(=O)OC)[C@H]2C(=O)N(Cc3ccccc3)C(=O)[C@H]2[C@H]2CN=C(SCc3ccc(Cl)cc3)N21 | -19.6%
34 | Cc1nn(C(C)C(=O)N2CCOCC2)c(=O)c2nn(-c3ccccc3)c(C)c12 (stereo not given) | -7.21%
35 | COc1cc(OC)cc(-c2cc3ccc(F)cc3cn2)c1 | -22.7%
